In the library only some 2.2% were active in any assay of this set; here they are far more common.
CAL PDZ FP-1: blocks peptide binding to the human CAL PDZ domain; Q9HD26; purified CAL PDZ, TMR-peptide fluorescence polarization, 1 h; inhibition, % at 24.9 µM; 300,000 tested, 0.92% active; AID 602252;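 active = mean inhibition of at least 30% with at least half of replicates also reaching 30%; inconclusive = no clear call, values can overlap the other calls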;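 also: 0% = DMSO neutral control and 100% = excess unlabeled competitor peptide PRC23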
DYRK1A inh: blocks rat Dyrk1A kinase activity; ADP-Glo luminescence, NFATc1 peptide; Q63470; inhibition, % at 12.5 µM; AID 504441; 310,000 tested, 0.43% active; in the data active = inhibition above about 50%;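 also: plate controls were vehicle with enzyme for no effect and no enzyme for full effect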
CAL PDZ FP-2: blocks peptide binding to human CAL PDZ domain. inhibition, % at 20 µM. AID 504414. 330,000 tested, 0.02% active. purified CAL PDZ, TMR-peptide fluorescence polarization, 1 h;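 active = highest replicate inhibition of at least 40%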;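 also: plate controls were DMSO neutral control wells for no effect and unlabeled competitor peptide control wells for full effect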
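Test system: tagged CAL PDZ domain / Buffer or medium: sodium phosphate/NaCl buffer pH 7.4 with TCEP, IgG, Thesit / Reagent: TMR-labelled reporter peptide T*-PRC34 bound in PDZ groove / Compound dosing: single point, 20 µM / Schedule: 1 h incubation at room temperature before polarization reading / Technique: fluorescence polarization (mP) / Benchmarks: unlabelled peptide, DMSO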
CDK5 p35 inh: inhibitors of human CDK5/p35 kinase; AID 488839; Recombinant CDK5/p35, ADP-Glo luminescence, 60 min; Q00535+Q15078; inhibition, % at 10 µM; 330,000 tested, 0.01% active;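 active = highest replicate inhibition of at least 50% and at least 75% of replicates reaching 50%; inconclusive = only one of the two criteria met; inactive = both criteria failed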;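 also: plate controls were DMSO neutral control for no effect and GW8510 at 10 µM for full effect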
dFosB act-1: mouse delta FosB homodimer activation; P13346; activation, % at 25 µM; purified delta FosB, TAMRA-CDK5 oligo fluorescence polarization; percent of positive-control signal above neutral wells; 340,000 tested, 0.99% active;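 active = mean activation above about 17%, with every replicate also reaching it, limit read from the data, passing the limit was not always enough; inconclusive = only one of the two conditions met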
Rtt109 HAT inh: blocks Candida albicans Rtt109/Vps75 acetyltransferase activity. inhibition, % at 34.9 µM. 330,000 tested, 0.16% active. purified Rtt109/Vps75, ThioGlo CoA-SH fluorescence, 4 h;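 active = inhibition of at least 50% in every replicate; inconclusive = best replicate reaches 50% inhibition but some replicates fall short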
Target sequence (Q5AAJ8 whole entry, looked up): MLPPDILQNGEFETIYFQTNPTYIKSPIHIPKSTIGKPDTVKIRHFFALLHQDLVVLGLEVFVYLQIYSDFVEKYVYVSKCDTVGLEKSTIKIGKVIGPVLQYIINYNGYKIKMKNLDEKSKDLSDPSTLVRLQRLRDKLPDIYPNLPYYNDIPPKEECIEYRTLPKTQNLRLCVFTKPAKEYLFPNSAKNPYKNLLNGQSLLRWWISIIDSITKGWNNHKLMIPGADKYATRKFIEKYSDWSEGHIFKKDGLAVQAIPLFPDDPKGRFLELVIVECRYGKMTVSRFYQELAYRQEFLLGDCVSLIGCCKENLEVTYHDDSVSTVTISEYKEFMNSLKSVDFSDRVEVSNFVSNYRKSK
dFosB act-2: activators of mouse delta FosB homodimer DNA binding; shares compounds with dFosB act-1; purified delta FosB, TAMRA-CDK5 oligo fluorescence polarization; normalised: neutral wells 0, positive control 100; activation, % at 24.9 µM; 2,400 tested, under 10 active; AID 588690;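 active = highest replicate activation at or above 34% and every replicate reaching that threshold; inconclusive = meets only one of the two criteria; inactive = meets neither criterion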;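 also: higher polarization means more probe DNA bound by delta FosB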
The depositor's hits bear a star; ? = inconclusive; / = no result shown.

SMILES	CAL PDZ FP-1	DYRK1A inh	CAL PDZ FP-2	CDK5 p35 inh	dFosB act-1	Rtt109 HAT inh	dFosB act-2
COc1ccc2cc(OCC(=O)NNC(=O)Nc3ccc(C(C)=O)cc3)ccc2c1	-4	-9	-7	2	99*	10	5
CCOc1ccc(-c2nnn(CC(=O)Nc3ccccc3OC)n2)cc1OCC	-1	1	-1	1	59*	4	0
CNc1c(NS(=O)(=O)c2ccc(C(C)(C)C)cc2)c(=O)oc2ccccc12	-3	1	-2	-3	60*	3	1
Cc1ccc(/C=N/NC(=O)c2nnn(-c3nonc3N)c2CSc2ccccc2)cc1	1	0	1	2	24*	9	2
O=C(COC(=O)CNC(=O)c1ccco1)NCc1ccc(F)cc1	-1	/	1	2	-3	1	/
Brc1cccc(/C=N/Nc2nn[nH]n2)c1	-7	8	0	0	2	/	/
CC(=O)Nc1cccc(C(=O)OCc2csc(CC(=O)Nc3ccccc3C)n2)c1	1	1	-1	-2	-9	13	/
O=C(CN1CCN(c2ccc(C(F)(F)F)cn2)CC1)Nc1ccc2c(c1)OCO2	-3	-1	-1	-1	1	12	/
Cc1cc2cc(CNC(=O)c3ccc(S(=O)(=O)N4CCCCC4)cc3)ccc2n1C	/	1	0	0	33*	-3	2
Cc1ccc(Cn2c(CCNc3nc(-c4ccc(C)cc4)cs3)nc3cc(C(=O)NCCCO)ccc32)cc1	-2	-8	1	0	23*	1	1
COc1ccc(CCNC(=O)CCCn2c(=O)[nH]c3cc(OC)c(OC)cc3c2=O)cc1OC	-1	-3	-2	-1	-7	-3	/
Cc1ccc(S(=O)(=O)N2CCN(C(=O)N3CCCC3)CC2)cc1	1	2	-3	1	0	8	/
CC(=O)c1cccc(CN2CCN(Cc3ccc(C)cc3)C(CCO)C2)c1 (stereo not given)	-4	/	0	1	-8	0	/
CSc1cccc(NC(=O)NCc2cccc(CNC(=O)Nc3cccc(SC)c3)c2)c1	3	-4	0	-1	25*	-6	5
CCOc1ccc(-n2c(=O)c3sccc3n(Cc3ccc(C)cc3)c2=O)cc1	-1	-3	-1	-1	26*	1	5
O=C(Nc1cccc(C(F)(F)F)c1)c1cccc(NS(=O)(=O)c2ccc(O)c(C(=O)O)c2)c1	-1	7	-1	0	1	7	/
C[C@H](NC(=O)OCc1ccccc1)C(=O)NNC(=O)[C@H](Cc1ccccc1)NC(=O)OC(C)(C)C	-2	2	0	-1	27*	-3	2
COCCN(C(=O)CSc1nnc(-c2cccc(C)c2)n1C)c1c(N)n(Cc2ccccc2)c(=O)[nH]c1=O	0	/	-1	0	-6	-5	/
COc1cc(C)c(NC(=S)NCCCN2CCOCC2)cc1OC	/	-4	0	-2	7	-7	/
O=C(Nc1ccc(NC(=O)c2cccs2)c(Cl)c1)c1ccco1	-5	2	-1	1	-11	3	/
CC(=O)N1CCN(CCN(CC2C(C)C=C(C)CC2C)C(C)=O)CC1 (stereo not given)	-5	1	0	0	1	30	/
O=C(Cn1c2ccc(F)cc2c2nc3n(c(=O)c21)CCS3)Nc1ccccc1C(F)(F)F	-3	-9	-2	1	50*	-3	-5
Nc1nonc1-c1nc2ccccc2n1CC(=O)Nc1ccccc1	-1	-8	-2	2	33*	-6	2
CCOC(=O)c1c(C)[nH]c(C(=O)OCC(=O)Nc2cc(C)ccc2OC)c1C	-2	-16	/	0	23*	-15	0
CNS(=O)(=O)c1cc(OC)c(OC)cc1CC(=O)OC	-1	-6	-2	0	4	11	/
SMILES	CAL PDZ FP-1	DYRK1A inh	CAL PDZ FP-2	CDK5 p35 inh	dFosB act-1	Rtt109 HAT inh	dFosB act-2
COc1ccc(-c2nnc(SCC(=O)Nc3ccccc3OC)o2)cc1	/	6	-3	0	0	-9	/
CC(=O)c1ccc(N2CCN(S(=O)(=O)c3ccc4c(c3)CC(C)N4C(C)=O)CC2)cc1 (stereo not given)	-1	8	-2	0	-5	-9	/
COc1ccc(S(=O)(=O)NCc2ccco2)cc1N(C)S(=O)(=O)c1ccccc1	3	-4	-1	-2	-4	13	/
COc1ccc(S(=O)(=O)N2CCCCC2)cc1NC(=O)CSc1ncnc2ccccc12	-3	-2	0	/	-11	4	/
O=C(NC1CC1)C1CCN(C2CCN(C(=O)Cc3ccc(F)cc3)CC2)CC1	0	-1	-3	0	1	6	/
O=C(CCn1c(=S)[nH]c2cc3c(cc2c1=O)OCO3)NCc1cccc(Cl)c1	17	-1	0	0	21*	-6	-1
CC(C)Cc1nnc(NC(=O)CN2C(=O)c3ccccc3C2=O)s1	-2	-3	0	-1	-4	10	/
CC(=O)N1CCN(c2ccccc2NC(=O)c2ccco2)CC1	-1	6	-2	0	1	15	/
CCCCCCCCCCCC1N=C(N)NC(CCCO)=C1C(=O)OC (stereo not given)	-2	3	-1	4	42*	7	?
CCOC(=O)c1cc2c(N)c(C(=O)c3ccc(Br)cc3)sc2[nH]c1=O	/	8	-1	-3	22*	-8	0
O=C(Nc1ccc(NC(=O)c2sc3ccccc3c2Cl)cc1Cl)c1ccco1	-2	-1	1	-1	41*	-7	3
COc1cccc(C2c3c(oc4cc(C)c(C)cc4c3=O)C(=O)N2CCCN(C)C)c1 (stereo not given)	/	16	-1	3	38*	11	4
COc1ccc(-n2nnnc2SCC(=O)c2ccc3c(c2)OCCO3)cc1	-4	-5	/	-4	23*	1	2
Clc1ccc(CSc2nccn2Cc2ccccc2)cc1	-4	0	/	0	2	3	/
CCOc1cc2[nH]c(=S)n(Cc3ccc(C(=O)NCCCN(CC)CC)cc3)c(=O)c2cc1OCC	-9	0	-5	2	30*	2	5
N#Cc1ccc(-c2ccc(OCC(=O)NCCc3ccccc3)cc2)cc1	0	-3	-1	-1	0	-7	/

Bioassay records as filed in PubChem BioAssay.
